SENP7 inh = SENP7 protease inhibitors, primary screen, biochemical, luminescence, uHTS | Sentrin-specific protease 7 (Homo sapiens), Q9BQF6 | recombinant SENP7, Z-RLRGG-aminoluciferin luminescence, 40 min | inhibition, % at 5 µM | 1.5% of 330,000 active | AID 434973, 2010;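 active = inhibition above about 50% at the single test dose, limit read from the data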;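 note: plate controls were DMSO with enzyme for no effect and no enzyme buffer wells for full effect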
SENP8 block-1 = SENP8 protease inhibitors, primary screen, biochemical, luminescence. Sentrin-specific protease 8 (Homo sapiens), Q96LD8. purified SENP8, Z-RLRGG-aminoluciferin cleavage. inhibition, % at 10 µM. 1.2% of 330,000 active; in the data active = inhibition above about 50%
Target sequence (Q96LD8 whole entry, looked up): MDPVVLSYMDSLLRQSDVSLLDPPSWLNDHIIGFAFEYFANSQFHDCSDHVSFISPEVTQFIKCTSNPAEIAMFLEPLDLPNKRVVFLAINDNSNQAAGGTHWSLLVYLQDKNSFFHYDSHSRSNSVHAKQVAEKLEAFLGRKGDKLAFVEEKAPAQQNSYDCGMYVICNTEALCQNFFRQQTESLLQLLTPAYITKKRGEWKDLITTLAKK
Platelet DG rel = inhibitors of platelet dense granule secretion, primary screen, cell-based, MLPCN, human platelets | inhibition, %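 (compounds screened at 7.5 µM in platelet-rich plasma)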 | 0.22% of 300,000 active | human platelet-rich plasma, SFLLRN dense granule ATP release, luminescence | AID 1663, 2009;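 active = mean replicate score, as percent of positive control, at or above 50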
SENP1 inh = human SENP1 catalytic domain inhibitors, primary screen, biochemical, FRET, uHTS | recombinant SENP1 catalytic domain, CyPet-SUMO1-YPet FRET cleavage | inhibition, % at 10 µM | 0.21% of 360,000 active;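 active = inhibition at least 30% at 10 µM, raw YFP signal under a set limit, fluorescence ratio 0.5 to 1.5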;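 note: 0% = enzyme with DMSO and 100% = no enzyme wells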
Target sequence (Q9P0U3 419-644 limits assumed): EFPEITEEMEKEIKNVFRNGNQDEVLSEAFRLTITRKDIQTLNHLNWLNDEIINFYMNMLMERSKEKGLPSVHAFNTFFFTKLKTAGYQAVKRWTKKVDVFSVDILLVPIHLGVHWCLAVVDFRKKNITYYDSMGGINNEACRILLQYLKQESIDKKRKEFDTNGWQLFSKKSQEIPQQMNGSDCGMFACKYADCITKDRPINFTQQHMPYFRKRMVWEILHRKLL
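System: Recombinant human SENP1 catalytic domain, His6-tagged | Incubation: Enzyme reaction for 50 min at room temperature, dark | Medium: Tris pH 8 with BME, BSA, NP40 and catalase | Also added: 25 nM SUMO1 FRET substrate | Compound: 10 µM single point, 0.5% DMSO | Measured by: FRET fluorescence in CFP and YFP emission channels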
SENP8 block-2 = human SENP8 protease inhibitors, primary screen, biochemical, fluorescence, Nedd8 protein substrate, uHTS; Sentrin-specific protease 8 (Homo sapiens), Q96LD8; recombinant SENP8; inhibition, % at 20 µM; 0.64% of 360,000 active; in the data active = inhibition mostly above about 40%, no sharp cut-off; inactive = mostly below about 27%
SENP6 inh = SENP6 protease inhibitors, primary screen, biochemical, luminescence, uHTS; Sentrin-specific protease 6 (Homo sapiens), Q9GZR1; Recombinant SENP6 catalytic domain, aminoluciferin luminescence; inhibition, % at 10 µM; 1.8% of 330,000 active;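 active = inhibition above about 50% at the single tested dose, limit read from the data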;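 note: plate controls were DMSO wells with enzyme for no effect and DMSO wells lacking enzyme for full effect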
SENP8 conf = human SENP8 protease inhibitors, confirmation, biochemical, Nedd8 protein substrate, single concentration; shares compounds with SENP8 block-2; purified SENP8, Nedd8-AMC/pro-Nedd8 cleavage fluorescence, 30 min; inhibition, % at 25 µM; 15% of 1,400 active; AID 624319, 2012; in the data active = inhibition mostly above about 39%, no sharp cut-off; inactive = mostly below about 34%
Starred values were filed as active, the others as inactive; . = no result given; ! = not confirmed by another sample. Rows were chosen to be rich in hits. Some 2.6% of all compounds tested hit in one or more screens of this group.

SMILES	SENP7 inh	SENP8 block-1	Platelet DG rel	SENP1 inh	SENP8 block-2	SENP6 inh	SENP8 conf
O=C1C(=C(I)I)c2ccccc2-c2ccccc21	.	.	.	-3	40*	.	-1
C[C@@H]1CN([C@@H](C)CO)C(=O)c2cc(NS(C)(=O)=O)ccc2O[C@@H](C)CCCCO[C@H]1CN(C)Cc1ccc2c(c1)OCO2	.	.	.	-1	12	.	.
COc1ccc(N2Nc3n[nH]c(N)c3N2)cc1	16	-6	6	3	51*	19	10
CSc1cccc(NC(=O)Cn2cccc2)c1	-1	3	-6	1	1	6	.
COC(=O)N1CCN(c2ccc(Cl)c(Cl)c2)CC1	3	-5	-2	2	19	-8	.
Cc1nnc(Cn2cnc3c2c(=O)n(C)c(=O)n3C)o1	-7	1	-5	-5	1	-16	.
CCNC(=S)NS(=O)(=O)c1ccc(Cl)cc1	-7	-8	-1	1	15	-1	.
COc1cc(OC)cc(C(=O)/C=C2\Sc3ccccc3N2C)c1	3	-14	2	-43	-73	18	.
CC(C)Cc1ccc(-c2cc3nc(NCCOc4ccccc4)ccn3n2)cc1	.	.	.	-18	-499	.	.
COc1ccc(OC)c(S(=O)(=O)N2CCC(C(=O)N3CCCC3)CC2)c1	1	9	4	1	7	-18	.
CCCCNc1c(-c2cccc(SC3CCCCC3)c2)nc2ccc(Cl)cn12	-5	-3	1	-60	-484	-11	.
CC(=O)NS(=O)(=O)c1ccc(Nc2ccc([N+](=O)[O-])c3nonc23)cc1	4	0	-3	12	24*	6	26
O=C(OCC(=O)c1ccc[nH]1)c1ccc([N+](=O)[O-])cc1	2	-13	.	-1	19	5	.
O=C(NC1CCCCC1)C1c2ccccc2OCC(=O)N1CC(F)(F)F (stereo not given)	.	.	.	2	8	.	.
COc1ccc(NC(=O)CCNS(=O)(=O)c2cccc3nonc23)c(OC)c1	3	-7	-5	2	-7	-35	.
COc1ccc(NCC(=O)N/N=C2\CCc3ccccc32)cc1	9	-1	16	-3	40*	15	26
CN(C)c1cccc(C(=O)NN2C(=O)NC3(CCCCC3)C2=O)c1	5	-3	.	-1	-176	-5	.
Cc1cc(O)c(C(C)C)cc1N=Cc1ccccc1O	7	3	5	8	82*	0	24
CCCNC(=O)C1(C)CCCN(C(=O)Cc2cccc(OC)c2)C1 (stereo not given)	.	.	.	2	11	.	.
Cc1ccc(-n2c(-c3ccncc3)nnc2-c2ccco2)cc1	5	0	9	1	-80	3	.
O=C(Cc1cc(=O)[nH][nH]1)N/N=C/c1c(Cl)cccc1Cl	-4	4	23	2	44*!	11	19
Cc1cccc(C)c1N1C(=O)c2ccccc2NC(=O)C1C(=O)Nc1ccc2c(c1)OCCO2 (stereo not given)	.	.	.	8	-110	.	.
COc1ccc(N2C(=O)Cc3ccccc3C2=O)cc1	19	8	-3	-8	84*	39	38
COc1cc(/C=N/NC(=O)c2cc(C)oc2C)ccc1O	-1	-11	-1	0	-36	-5	.
CC(c1ccccc1)n1c(N2CCNCC2)nc2c1c(=O)[nH]c(=O)n2C (stereo not given)	1	2	-1	0	10	-15	.
SMILES	SENP7 inh	SENP8 block-1	Platelet DG rel	SENP1 inh	SENP8 block-2	SENP6 inh	SENP8 conf
O=C(CN1CCOCC1)Nc1nc(-c2ccccc2Cl)cs1	3	2	-1	0	20	1	.
COc1ccc(Br)cc1C1CC(=O)N2CN(Cc3ccccc3)CSC2=C1C#N (stereo not given)	19	31	2	-9	68*	16	1
COc1cc2c3c(n(C)c(=O)c2cc1OC)-c1cc2c(cc1C3=O)OCO2	.	.	.	3	0	.	.
CC(=O)Nc1ccc2c(c1)OCCOCCOc1cc(NC(C)=O)ccc1OCCOCCOCCO2	2	-2	-2	.	.	-14	.
NC(=O)CC(NC(=O)c1ccccc1)c1ccc(NC2CCCCC2)c([N+](=O)[O-])c1 (stereo not given)	9	-10	1	5	43*	-16	18
COc1cccc(C=Nc2ccc3c(c2)OCCO3)c1O	-3	-25	28	8	53*	-29	30
Cc1cccc(Nc2nc(N3CCN(C)CC3)nc(N)c2[N+](=O)[O-])c1	-7	-10	-1	2	40*	-25	3
CCN(CC)C(=O)Cn1cc([N+](=O)[O-])cc1[N+](=O)[O-]	.	.	.	1	7	.	.
COc1ccc(/C=N\Nc2ccc([N+](=O)[O-])cc2[N+](=O)[O-])c(C(=O)O)c1OC	9	5	6	1	48*	-2	22
O=C(CCC1CCCC1)N1CCN(C(=O)c2cccnc2)CC1	-5	-12	6	2	41*	-4	10
O=Nc1c(-c2ccccc2)[nH]n(-c2ccccc2)c1=O	12	-16	12	7	47*	-19	13
CCCCCCCNC(=O)C1(CC2CC(c3ccc(Cl)cc3)=NO2)CCN(C(=O)CCCCCBr)CC1 (stereo not given)	1	-3	1	3	9	3	.
CCCc1cc(=O)[nH]c(SCC(=O)Nc2ncc(S(=O)(=O)c3ccc([N+](=O)[O-])cc3)s2)n1	-2	0	8	0	47*	-7	21
Cc1ccc(C(=O)NCc2ccccn2)c(Cl)c1	-5	-6	9	1	41*	3	22
CC1CN(N=Cc2ccc([N+](=O)[O-])o2)C(=N)O1 (stereo not given)	.	.	.	-2	48*	.	29
CCS(=O)(=O)N1CCN(c2ccc([N+](=O)[O-])c(NC(C)c3ccccc3)c2)CC1 (stereo not given)	2	0	-25	3	60*	-1	1

From PubChem
